Screening data (PubChem)
An excerpt weighted towards active compounds, which were near 2.7% of everything screened.
PRMT1 inh: inhibitors of human PRMT1; inhibition, % at 2.79 µM; recombinant PRMT1, activity-based probe fluorescence polarization; 1.3% of 370,000 active;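 active = inhibition above about 21% made by adding two undisclosed values, limit read from the data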
Target sequence (Q99873 whole entry, looked up): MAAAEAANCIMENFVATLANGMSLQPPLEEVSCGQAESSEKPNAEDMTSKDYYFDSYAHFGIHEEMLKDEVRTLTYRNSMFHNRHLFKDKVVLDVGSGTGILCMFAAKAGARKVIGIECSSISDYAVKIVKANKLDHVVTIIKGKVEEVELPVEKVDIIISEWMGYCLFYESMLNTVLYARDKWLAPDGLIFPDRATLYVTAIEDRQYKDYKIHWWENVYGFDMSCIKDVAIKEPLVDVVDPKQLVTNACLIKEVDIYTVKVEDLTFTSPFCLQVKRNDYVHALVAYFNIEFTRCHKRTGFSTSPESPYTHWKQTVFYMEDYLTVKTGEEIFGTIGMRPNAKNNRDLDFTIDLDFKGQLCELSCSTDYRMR
SIAE inh: blocks human sialic acid acetylesterase | inhibition, % at 9.66 µM | SIAE FP-Rh probe binding, fluorescence polarization | AID 1053197 | 0.69% of 370,000 active | Q9HAT2;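 active = inhibition above a cutoff: mean of compounds within the control limits plus 3 SD of those, cut at about 17% in these data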;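 also: 0% = plate median of compound wells and 100% = probe without SIAE protein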
RBBP9 inhibitor: human RBBP9 hydrolase inhibition. recombinant RBBP9, FP-Rh probe fluorescence polarization. O75884. inhibition, % at 7.94 µM. 0.2% of 220,000 active. AID 1515;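 active = inhibition above the campaign mean of all tested compounds plus 3 SD, cut at about 14% in these data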;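 also: plate controls were DMSO wells with RBBP9 for no effect and wells lacking RBBP9 protein for full effect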
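Controls: DMSO-treated enzyme wells and wells lacking RBBP9 | Material: RBBP9 protein | Technique: Fluorescence polarization | Replication: Single well per compound, no replicates | Buffer or medium: Tris-NaCl-Pluronic buffer, pH 8.0 | Timing: 30 min compound preincubation, 45 min probe labeling, 25 °C | Read-out basis: Percent inhibition from mP, scaled between DMSO and no-protein wells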
GSTO1 counter: blocks human GSTO1 in RBBP9 counter-screen; P78417; recombinant GSTO1, activity-based probe fluorescence polarization; inhibition, % at 5.96 µM; 1.1% of 300,000 active;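 active = inhibition above the campaign mean inhibition plus 3 SD, cut at about 35% in these data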;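 also: 0% = GSTO1-1 with DMSO and 100% = wells lacking GSTO1-1 enzyme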
Target sequence (P78417 whole entry, looked up): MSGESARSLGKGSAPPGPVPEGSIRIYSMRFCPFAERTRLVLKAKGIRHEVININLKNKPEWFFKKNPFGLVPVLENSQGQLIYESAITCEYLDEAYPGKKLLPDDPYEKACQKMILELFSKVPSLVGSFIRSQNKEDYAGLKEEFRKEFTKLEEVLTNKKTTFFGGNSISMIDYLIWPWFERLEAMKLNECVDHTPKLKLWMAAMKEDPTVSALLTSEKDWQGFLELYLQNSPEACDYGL
PAD4 inh: PAD4 (human) enzyme inhibition; Q9UM07; recombinant PAD4, RCA probe fluorescence polarization; inhibition, % at 6.36 µM; 0.41% of 330,000 active;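 active = percent inhibition above a cutoff equal to the mean of all tested compounds plus 3 SD, cut at about 15% in these data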;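 also: 0% = PAD4 with RCA probe and DMSO and 100% = probe without PAD4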
GSTO1 inh conf: GSTO1 (human) inhibition, confirmation; 54% of 2,400 active; AID 2176; inhibition, % at 5.96 µM; recombinant GSTO1, probe fluorescence polarization; shares compounds with GSTO1 counter;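 active = inhibition above the primary screen's cutoff, its mean inhibition plus 3 SD, cut at about 35% in these data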;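 also: loss of polarization as inhibitors block binding of rhodamine sulfonate ester activity probe; 0% = GSTO1 with DMSO and 100% = wells lacking GSTO1 enzyme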
GSTO1 ABPP inh: inhibitors of recombinant human GSTO1; shares compounds with GSTO1 counter; gel ABPP SE-Rh probe fluorescence; inhibition, % at 1 µM; 30% of 130 active; AID 463110;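 active = inhibition of the enzyme GSTO1 above about 75%, limit read from the data; inactive = inhibition below that limit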
Active calls of the source: *; · = not tested or not shown.

SMILES | PRMT1 inh | SIAE inh | RBBP9 inhibitor | GSTO1 counter | PAD4 inh | GSTO1 inh conf | others
O=S(=O)(c1ccccc1)N(CC1CO1)c1ccccc1 (centres undefined) | -1 | -3 | 0 | 71* | 0 | 83* | GSTO1 ABPP inh=63
COCCn1c(C)cc(C(=O)COC(=O)c2ccc(N3CCCC3=O)cc2)c1C | 0 | -3 | -4 | -2 | 14 | ·
Cc1cccc(/C=N/n2c(-c3cc(-c4ccccc4)n[nH]3)n[nH]c2=S)c1 | 4 | 8 | -13 | 8 | 7 | ·
CC12CCC3C(=CCc4cc(O)ccc43)C1CC(=NO)C2O (centres undefined) | 0 | -8 | · | · | · | ·
O=C(CSc1nnc(NC(=O)c2ccccc2[N+](=O)[O-])s1)NCc1ccco1 | 0 | 8 | · | -4 | -6 | ·
COc1ccc(C(C(=O)NC2CCCCC2)N(C(=O)CCl)c2cccc(Cl)c2)cc1 (centres undefined) | 2 | 2 | 0 | 81* | 4 | 90* | GSTO1 ABPP inh=83*
Cc1ncc[nH]1 | 3 | -2 | · | · | -3 | ·
COC(=O)C(C(C)=O)C1=C/C(=N\S(=O)(=O)c2ccc(C)cc2)c2ccccc2C1=O (centres undefined) | · | · | 4 | 49* | -7 | 10
COC1=CC(=Cc2c(N)n3nc(CC(=O)N4CCCCC4)sc3nc2=O)C=C(OC)C1=O | 14 | -4 | · | 9 | -7 | ·
Cc1c(Br)c(O)c(Br)c(O)c1/C=N/n1c(-c2ccccc2)n[nH]c1=S | · | · | · | 58* | 1 | 35*
O=C1COc2ccc(C(=O)NCc3ccc4c(c3)OCO4)cc2N1 | -2 | 9 | -10 | 43* | 0 | 32
CN(CC(=O)NCc1ccc(Cl)cc1)S(=O)(=O)c1cccc2cccnc12 | -1 | 3 | -6 | 7 | -4 | ·
COc1ccccc1NCc1cc(=O)oc2c(C)c(O)ccc12 | -1 | 4 | · | -3 | -2 | ·
O=C(NC1CCCCC1)C(c1cccnc1)N(C(=O)CCl)c1ccc(F)cc1 (centres undefined) | 1 | -6 | -11 | 95* | 3 | 97* | GSTO1 ABPP inh=82*
COc1ccc(N/N=C(C)/C(=N/O)C(=O)Nc2ccccc2)cc1 | 3 | 6 | -12 | 40* | -3 | 15
O=C1CN(C(=O)COC(=O)CNC(=O)c2ccccc2)c2ccccc2N1 | -3 | 8 | 0 | 89* | -3 | 3
CCCCNC(=O)Oc1c(Br)cc2sc(=O)oc2c1Br | · | · | 21* | 66* | -10 | 19
COCCN(C(=O)COC(=O)c1cc2c(s1)CCC2)c1c(N)n(Cc2ccccc2)c(=O)[nH]c1=O | 13 | 9 | · | 52* | 5 | 36*
OC(c1ccccc1)(c1nc(-c2ccc3ccccc3c2)cs1)C(F)(F)F (centres undefined) | -2 | -27 | · | · | · | ·
Cn1c(=O)c2c(ncn2CC(=O)N2CCCc3ccccc32)n(C)c1=O | -3 | -1 | -10 | -5 | 2 | ·
CC(C)(C)N=C1SCC(C)(/C=N/O)S1 (centres undefined) | -2 | 4 | -2 | 42* | 1 | 9
CC1(C)CC(=O)C2=C(C1)N(C1CCCCC1)C(=O)C2(O)C(F)(F)F (centres undefined) | -2 | 6 | -3 | 65* | 4 | 6
CCN(CC)c1ccc(C(=O)Nn2cnc3ccccc3c2=O)cc1 | -7 | 1 | · | -3 | 1 | ·
CN(C(=O)Nc1cnc2ccccc2c1)c1ccccc1 | 1 | 7 | -2 | 8 | 1 | ·
COCCn1c(SCC(=O)N2CCOCC2)nnc1-c1ccco1 | 5 | -4 | · | 1 | 5 | ·
SMILES | PRMT1 inh | SIAE inh | RBBP9 inhibitor | GSTO1 counter | PAD4 inh | GSTO1 inh conf | others
O=C(NCc1ccccc1)C1Cc2c(-c3ccc4c(c3)OCO4)ccnc2O1 (centres undefined) | 3 | 5 | · | · | · | ·
CCOc1ccc(N(CCCCO)C(=S)NC(=O)c2ccc(C)c(Br)c2)cc1 | -5 | 2 | -4 | 47* | -4 | 11
CCCN(CCC)S(=O)(=O)c1ccc(N2CCCC2=O)c([N+](=O)[O-])c1 | -3 | -7 | -4 | -2 | 6 | ·
CCc1nc(N2CCN(C(=O)CCl)CC2)c2c3c(sc2n1)CC(C)CC3 (centres undefined) | 4 | 2 | · | 63* | 2 | 79* | GSTO1 ABPP inh=51
CCC(Sc1nc(-c2ccccc2)c(C#N)c(=O)[nH]1)C(=O)Nc1nnc(C)s1 (centres undefined) | -3 | 0 | -8 | 61* | 1 | 63*
COc1c(-c2ccc(O)c(O)c2)oc2cc(O)cc(O)c2c1=O | 1 | 2 | · | 41* | -6 | 22
O=C(CNC(=O)c1cccs1)N=Nc1c(O)[nH]c2ccc([N+](=O)[O-])cc12 | 0 | 2 | · | 39* | -7 | 25
CC(=O)Nc1ccc(NC(=O)c2cc(S(=O)(=O)N3CCCCC3)ccc2N2CCOCC2)cc1 | -2 | -7 | · | · | · | ·
COc1ccc(/C=C2/C(=O)N(Cc3ccccc3)N=C2C)cc1 | -2 | 8 | 0 | 40* | 4 | 7
COC(=O)CCC(=O)OC1(C)C(=O)C=C2C=C(C3CC3)N(c3cccc(C#N)c3)C=C2C1=O (centres undefined) | 8 | -2 | · | 58* | -11 | 8
COc1cccc(C(=O)Nc2cc(C(=O)NCc3ccc(C)cc3)ccc2N2CCC3(CC2)CC(c2cccc(Br)c2)=NO3)c1 | -1 | -1 | · | -1 | 1 | ·
CCCNC(=O)c1ccc2nc(-c3ccccc3)c(-c3ccccc3)nc2c1 | -1 | 8 | 4 | -5 | -3 | ·
O=C(CCl)Nc1nc(-c2ccco2)c(-c2ccco2)s1 | 32* | 2 | -4 | 88* | 3 | 88*
Cc1noc(C)c1S(=O)(=O)N1CCC(C(=O)c2ccccc2)CC1 | -2 | -4 | 7 | 0 | -4 | ·
COc1cc(S(=O)(=O)N(C)Cc2ccc3c(c2)OCCO3)ccc1NC(C)=O | 6 | -10 | · | · | -1 | ·
CCCOC(=O)c1cc(-c2ccc(/C=C3/C(=O)N(C)C(=O)C(C#N)=C3C)o2)ccc1Cl | · | · | 0 | 8 | -16 | ·
CC1(OC(=O)C2CCCC2)C(=O)C=C2C=C(c3ccsc3)N(CC3CC3)C=C2C1=O (centres undefined) | 6 | 6 | · | 40* | 11 | 25
COc1ccc(OC)c(N(CC(=O)N2CCCC2)S(=O)(=O)c2ccc(OC)c(OC)c2)c1 | -1 | 1 | 6 | 1 | -1 | ·
CCCCOC(=O)C1=C(C)Nc2ncnn2C1c1ccc(OC)c(OC)c1OC (centres undefined) | -2 | 4 | -9 | -1 | 3 | ·
CC(=O)Nc1ccc(S(=O)(=O)NC2=C(N3CCN(C)CC3)C(=O)c3ccccc3C2=O)cc1 | 3 | 2 | · | 43* | -9 | 38*
COc1ccccc1N(C(=O)CNC(=O)c1ccco1)C(C(=O)NC1CCCC1)c1ccncc1 (centres undefined) | -2 | 1 | -6 | -2 | 0 | ·
CC(=O)c1ccc(NC(=O)NC2CCCCN(Cc3cccc(Cl)c3)C2=O)cc1 (centres undefined) | -4 | -31 | · | · | · | ·
